# These entries were drawn from the full list.
# PGC1a acetyl up – compounds raising PGC1a acetylation signal, primary screen, PGC1a modulator project, cell-based, U2OS, AlphaScreen, signal-increasing mode | overnight | activation, % at 15.6 µM | 0.21% of 350,000 active;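 active = every replicate reaching activation of at least 50%, whatever the mean replicate activation; inconclusive = replicates that disagree or another doubt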;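 also: hits raise the AlphaScreen acetylation signal above neutral controls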
#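 System – flag-PGC1a/GCN5 U2OS cells · Quantity – 7000 U2OS cells per well · Signal – AlphaScreen proximity luminescence, anti-acetyl-lysine antibody · Schedule – overnight compound treatment, 37 °C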
# Hep G6PC suppr – suppressors of forskolin-stimulated G6PC mRNA, dose response, PGC-1a acetylation activator project, cell-based, hepatocytes, RT-qPCR, cherry-picked samples | shares compounds with PGC1a acetyl up | primary mouse hepatocytes | G6PC suppression (normalized activity, % of positive control; higher = more suppression), % at 26 µM | 240 tested, under 10 active | AID 743463, 2014;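 active = dose curves showing G6PC suppression whose half-maximal dose is at most twice the top valid dose; inconclusive = flat curves with moderate negative activity, or unreliable fits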;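 also: G6PC expression relative to GAPDH housekeeping gene as delta delta Ct; 0% = median of neutral control wells and 100% = median of positive control wells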
# PCK1 hep suppr – suppression of PCK1 mRNA in primary hepatocytes, dose response, PGC-1a acetylation activator project, cell-based, primary mouse hepatocytes, RT-qPCR, cherry-pick | shares compounds with PGC1a acetyl up | forskolin-stimulated | PCK1 expression decrease, unspecified at 26 µM | 230 tested, under 10 active | AID 743465, 2014;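 active = compounds lowering PCK1 expression whose fitted half-maximal concentration is at most twice the top tested dose; inconclusive = flat fit with moderate opposite-direction effect, or poor fit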;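 also: values are delta delta Ct of PCK1 relative to GAPDH; higher delta delta Ct means lower PCK1 expression so positive values indicate hits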
# PGC1a hep suppr – suppression of PGC-1a mRNA in primary hepatocytes, dose response, PGC-1a acetylation activator project, cell-based, primary mouse hepatocytes, RT-qPCR, cherry-pick; shares compounds with PGC1a acetyl up; PGC-1a mRNA qPCR, forskolin; top dose 26 µM; max activity (PGC-1a expression decrease), %; 240 tested, under 10 active; AID 743467, 2014;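 active = compound lowering PGC-1a expression with fitted half-maximal concentration at most twice its top tested dose; inconclusive = flat curve with moderate opposite-direction effect, or poor fit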;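 also: 0% = neutral control wells median and 100% = positive control wells median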
# * = called active by the depositor; i = inactive; ? = inconclusive; nt = not tested or not shown; [ ] = remark or other dose.
SMILES,PGC1a acetyl up,PCK1 hep suppr,PGC1a hep suppr,others
CCCCN(CC)CCCNC(=O)c1cc2c(=O)n(CC)c3ccccc3c2s1,?,214,172.3,Hep G6PC suppr=i
O=C(c1cccc(N2C(=O)C3C4C=CC(C4)C3C2=O)c1)N1CCCc2ccccc21 (stereo not drawn),-42.1,nt,nt,
CC(C)(C)OC(=O)N1CCCC(C(=O)Nc2cccc(C(=O)NCc3ccccc3)c2)C1 (stereo not drawn),64.4*,nt,nt,
CCOc1ccc(N2C(=O)CC(Cc3ccc(Br)cc3)C2=O)cc1 (stereo not drawn),-70.9,nt,nt,
Cc1cc(N2CCN(C)CC2)ccc1NC(=O)c1c2c(nc3ccccc13)CCN(Cc1ccccc1)C2,-69.4,nt,nt,
Cc1noc(C)c1NC(=O)N(C)C[C@@H]1Oc2ccc(NS(=O)(=O)c3cn(C)cn3)cc2C(=O)N([C@@H](C)CO)C[C@@H]1C,-46.4,nt,nt,
C[C@@H]1CN([C@@H](C)CO)C(=O)CCCn2cc(nn2)CO[C@H]1CN(C)Cc1ccc2c(c1)OCO2,-59.5,nt,nt,
CC(/C=C1\SC(=O)N(CCCC(=O)O)C1=O)=C\c1ccccc1,-43.0,nt,nt,
C[C@@H]1CN([C@@H](C)CO)C(=O)c2cc(C#CCN(C)C)cnc2O[C@H]1CN(C)Cc1ccc(F)cc1,-48.5,nt,nt,
Cc1ccc(Nc2nnc(C)c3ccccc23)c(C)c1,?,-28.7,88.4,Hep G6PC suppr=-19.7
COc1ccc(-c2[nH]ncc2CN(C)C(C)c2ccon2)cc1F (stereo not drawn),-79.8,nt,nt,
CCn1c(COc2ccc(=O)n(-c3ccccc3)n2)nnc1SCc1ccc(C)cc1,-46.2,nt,nt,
O=C(N/N=C/c1ccccc1C(=O)O)c1cccc(S(=O)(=O)Nc2cc(Cl)ccc2Cl)c1,-46.8,nt,nt,
COc1ccccc1C(NC(C)=O)c1cc(Cl)c2cccnc2c1O (stereo not drawn),-46.0,nt,nt,
O=C(N/N=C/C=C\c1ccccc1[N+](=O)[O-])c1cccnc1,-41.6,nt,nt,
c1ccc(-c2cc(-c3ccccc3)n3ncnc3n2)cc1,-44.8,nt,nt,
C#CCN(C[C@@H]1[C@@H](OC(=O)NCC2CCCCC2)[C@@H](OC(=O)NCC2CCCCC2)Cn2c(=O)ccc(=O)n21)S(=O)(=O)c1ccc(C)cc1,-91.4,nt,nt,
CCOC(=O)c1sc2nc(C)nc(NCc3ccccc3OC)c2c1C,-62.9,149,129.2,Hep G6PC suppr=101.0
CCCCOc1ccc(CNC(=O)NS(=O)(=O)c2ccc(OCC(C)C)cc2)cc1,-48.9,nt,nt,
CN1CCN(c2ccc(CNC(=O)c3ccc(-c4ccnn4C)c4ccoc34)cc2)CC1,?,?,228.5,
CC1OC2CC(=O)OC2C2=C1C(=O)c1c(O)cccc1C2=O (stereo not drawn),-78.4,nt,nt,
C[C@@H]1CN([C@H](C)CO)C(=O)c2cc(N(C)C)ccc2O[C@@H](C)CCCCO[C@H]1CN(C)C(=O)Cc1ccccc1,119.4*,53.3[23.5 µM],103.4,Hep G6PC suppr=13.8[23.5 µM]
COc1ccc(C(=O)NC(=S)N(C)Cc2ccccc2)cc1Br,-49.2,nt,nt,
CC(C)[C@H](C)NC(=O)N(C)C[C@H]1OCc2ccccc2-c2c(n(C)c3ccccc23)C(=O)N([C@H](C)CO)C[C@H]1C,59.2*,5.55,59.4,Hep G6PC suppr=3.1
O=C(Nc1ccc(F)cc1)c1sc2cc(C(F)(F)F)cnc2c1-c1cccs1,-113.8,nt,nt,
SMILES,PGC1a acetyl up,PCK1 hep suppr,PGC1a hep suppr,others
COc1ccc(C(=O)Nc2cccc(S(C)(=O)=O)c2)cc1OC,-41.4,nt,nt,
CN(C)c1ncnc2c1ncn2C1OC(CO)C(O)C1O (stereo not drawn),-49.5,nt,nt,
Cc1nnc(-c2ccccc2)c(=O)n1/N=C/c1c(O)ccc2ccccc12,-64.5,nt,nt,
O=C(CSc1c(Cl)cccc1Cl)NC1CCCc2ccccc21 (stereo not drawn),-42.6,nt,nt,
CN1CCN(C(=O)C[C@@H]2CC[C@@H]3[C@H](COC[C@H](O)CN3CC3CCCCC3)O2)CC1,-47.1,nt,nt,
Cc1ccc(C(=O)N2CCN(c3ccc(NC(=O)c4ccc(Br)o4)cc3)CC2)cc1,?,-21.3,62.6,Hep G6PC suppr=-37.3
O=C(Nc1nc(-c2ccccn2)cs1)c1ccccc1-n1cnnn1,-43.0,nt,nt,
CCC(=O)NC1(Cc2ccc(O)cc2)CCCCC1,-43.9,nt,nt,
O=C(c1ccccc1Nc1ccc(SC(F)F)cc1)N1CCCCCC1,52.6*,11.1,84.3,Hep G6PC suppr=-37.7
Cc1ccc(NC2=C/C(=N\S(=O)(=O)c3cccs3)c3ccccc3C2=O)c(C)c1,-92.9,nt,nt,
Cc1noc(C)c1CSc1nnc(-c2cccnc2)n1C1CCCCC1C (stereo not drawn),-49.1,nt,nt,
CCn1c2ccccc2c2cc(/C=N/n3cn[nH]c3=S)ccc21,-41.6,nt,nt,
COc1ccc(-c2nc(N)c(C#N)c(-c3cccnc3)c2C)cc1,?,7.46,39.8,Hep G6PC suppr=1.9
O=C(c1ccc(NC(=O)C2(c3ccccc3)CCOCC2)cc1)N1CCOCC1,-41.0,nt,nt,

# Screening data as filed in PubChem.
